How the values were obtained:
Staphylococcus aureus [1] = experiment: Growth inhibition of wild type Staphylococcus aureus SA1199 assessed as non-toxic concentration after 18 to 24 hrs by broth microdilution method; assay type: organism-based; settings: pooled result: one value given for 2 cell lines, strains, targets or settings, read-out: Activity
Staphylococcus aureus [2] = experiment: Bactericidal activity against wild type Staphylococcus aureus SA1199 at 10 ug/ml after 18 to 24 hrs by broth microdilution method; assay type: ADME, organism-based
Staphylococcus aureus [3] = experiment: Potentiation of ciprofloxacin-induced antibacterial activity against wild type Staphylococcus aureus SA1199 assessed as fold reduction in ciprofloxacin MIC at 23 uM after 18 to 24 hrs by broth microdilution method; assay type: functional
How it was run: (§1)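 Ciprofloxacin MIC by CLSI/CASFM broth microdilution in Mueller-Hinton II, two-fold serial dilutions, inoculum 5.10⁵ CFU/mL, 37 °C for 18-24 h. MIC is the lowest concentration with no visible growth. Test agent co-administered at a fixed final concentration without antibacterial activity (10 or 30 µg/mL, or 1/4 MIC where intrinsically active). Result is fold reduction of ciprofloxacin MIC. At least three independent experiments.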

[4] = molecular target: T1, Quinolone resistance protein NorA (Staphylococcus aureus) (UniProt P0A0J7); experiment: Inhibition of NorA in Staphylococcus aureus SA1199B assessed as potentiation of ciprofloxacin-induced antibacterial activity by measuring fold reduction in ciprofloxacin MIC at 23 uM after 18 to 24 hrs by broth microdilution method; how it was run: as §1
T1 sequence (whole entry): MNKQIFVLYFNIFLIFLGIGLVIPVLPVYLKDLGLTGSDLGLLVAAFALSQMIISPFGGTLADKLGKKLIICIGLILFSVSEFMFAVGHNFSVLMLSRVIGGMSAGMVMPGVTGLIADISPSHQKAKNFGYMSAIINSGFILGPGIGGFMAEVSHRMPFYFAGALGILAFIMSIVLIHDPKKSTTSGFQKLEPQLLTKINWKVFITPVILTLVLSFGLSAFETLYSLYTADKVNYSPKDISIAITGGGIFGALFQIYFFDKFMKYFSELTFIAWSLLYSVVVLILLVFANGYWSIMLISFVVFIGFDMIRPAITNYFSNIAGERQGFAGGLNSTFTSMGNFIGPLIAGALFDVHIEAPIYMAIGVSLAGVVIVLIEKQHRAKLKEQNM

[5] = Cytotoxicity against human MRC5 cells assessed as reduction in cell viability after 72 hrs by MTT assay; assay type: cell-based
How it was run: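 MRC5 human lung fibroblasts plated in triplicate at 6000 cells/well in MEM with 10% FBS and incubated overnight at 37 °C, 5% CO2. Compound or DMSO vehicle applied for 72 h, then MTT 1 mg/mL added for 3 h at 37 °C. Formazan dissolved in 0.01 M HCl in isopropanol for 15 min. A570 read minus A690; GI50 as mean SD of ≥3 independent experiments.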

Staphylococcus aureus [6] = experiment: Bactericidal activity against wild type Staphylococcus aureus SA1199 at 30 ug/ml after 18 to 24 hrs by broth microdilution method; assay type: ADME, organism-based; settings: in vitro
Staphylococcus aureus [7] = experiment: Potentiation of ciprofloxacin-induced antibacterial activity against wild type Staphylococcus aureus SA1199 assessed as fold reduction in ciprofloxacin MIC at 80.6 uM after 18 to 24 hrs by broth microdilution method; assay type: functional; how it was run: as §1
[8] = molecular target: T1, Quinolone resistance protein NorA (Staphylococcus aureus); experiment: Inhibition of NorA in Staphylococcus aureus SA1199B assessed as potentiation of ciprofloxacin-induced antibacterial activity by measuring fold reduction in ciprofloxacin MIC at 80.6 uM after 18 to 24 hrs by broth microdilution method; how it was run: as §1
Staphylococcus aureus [9] = experiment: Potentiation of ciprofloxacin-induced antibacterial activity against wild type Staphylococcus aureus SA1199 assessed as fold reduction in ciprofloxacin MIC at 22.9 uM after 18 to 24 hrs by broth microdilution method; assay type: functional; how it was run: as §1
[10] = molecular target: T1, Quinolone resistance protein NorA (Staphylococcus aureus); experiment: Inhibition of NorA in Staphylococcus aureus SA1199B assessed as potentiation of ciprofloxacin-induced antibacterial activity by measuring fold reduction in ciprofloxacin MIC at 22.9 uM after 18 to 24 hrs by broth microdilution method; how it was run: as §1
Staphylococcus aureus [11] = experiment: Potentiation of ciprofloxacin-induced antibacterial activity against wild type Staphylococcus aureus SA1199 assessed as fold reduction in ciprofloxacin MIC at 32.9 uM after 18 to 24 hrs by broth microdilution method; assay type: functional
Staphylococcus aureus [12] = experiment: Potentiation of ciprofloxacin-induced antibacterial activity against wild type Staphylococcus aureus SA1199 assessed as fold reduction in ciprofloxacin MIC at 81.3 uM after 18 to 24 hrs by broth microdilution method; assay type: functional; how it was run: as §1
[13] = molecular target: T1, Quinolone resistance protein NorA (Staphylococcus aureus); experiment: Inhibition of NorA in Staphylococcus aureus SA1199B assessed as potentiation of ciprofloxacin-induced antibacterial activity by measuring fold reduction in ciprofloxacin MIC at 81.3 uM after 18 to 24 hrs by broth microdilution method; how it was run: as §1
Staphylococcus aureus [14] = experiment: Potentiation of ciprofloxacin-induced antibacterial activity against wild type Staphylococcus aureus SA1199 assessed as fold reduction in ciprofloxacin MIC at 73 uM after 18 to 24 hrs by broth microdilution method; assay type: functional; how it was run: as §1
[15] = molecular target: T1, Quinolone resistance protein NorA (Staphylococcus aureus); experiment: Inhibition of NorA in Staphylococcus aureus SA1199B assessed as potentiation of ciprofloxacin-induced antibacterial activity by measuring fold reduction in ciprofloxacin MIC at 73 uM after 18 to 24 hrs by broth microdilution method; how it was run: as §1
Staphylococcus aureus [16] = experiment: Potentiation of ciprofloxacin-induced antibacterial activity against wild type Staphylococcus aureus SA1199 assessed as fold reduction in ciprofloxacin MIC at 19.1 uM after 18 to 24 hrs by broth microdilution method; assay type: functional; how it was run: as §1
[17] = molecular target: T1, Quinolone resistance protein NorA (Staphylococcus aureus); experiment: Inhibition of NorA in Staphylococcus aureus SA1199B assessed as potentiation of ciprofloxacin-induced antibacterial activity by measuring fold reduction in ciprofloxacin MIC at 19.1 uM after 18 to 24 hrs by broth microdilution method; how it was run: as §1
[18] = molecular target: T1, Quinolone resistance protein NorA (Staphylococcus aureus); experiment: Potency index, ratio of compound effect to reserpine effect for inhibition of NorA in Staphylococcus aureus SA1199B assessed as potentiation of ciprofloxacin-induced antibacterial activity by measuring fold reduction in ciprofloxacin MIC
Staphylococcus aureus [19] = experiment: Potentiation of ciprofloxacin-induced antibacterial activity against wild type Staphylococcus aureus SA1199 assessed as fold reduction in ciprofloxacin MIC at 20.6 uM after 18 to 24 hrs by broth microdilution method; assay type: functional; how it was run: as §1
[20] = molecular target: T1, Quinolone resistance protein NorA (Staphylococcus aureus); experiment: Inhibition of NorA in Staphylococcus aureus SA1199B assessed as potentiation of ciprofloxacin-induced antibacterial activity by measuring fold reduction in ciprofloxacin MIC at 20.6 uM after 18 to 24 hrs by broth microdilution method; how it was run: as §1
Staphylococcus aureus [21] = experiment: Growth inhibition of wild type Staphylococcus aureus SA1199 at 3.9 ug/ml after 18 to 24 hrs by broth microdilution method; assay type: organism-based
Staphylococcus aureus [22] = experiment: Growth inhibition of Staphylococcus aureus SA1199B over-expressing NorA at 3.9 ug/ml after 18 to 24 hrs by broth microdilution method; assay type: organism-based
Staphylococcus aureus [23] = experiment: Potentiation of ciprofloxacin-induced antibacterial activity against wild type Staphylococcus aureus SA1199 assessed as fold reduction in ciprofloxacin MIC at 8.5 uM after 18 to 24 hrs by broth microdilution method; assay type: functional; how it was run: as §1
[24] = molecular target: T1, Quinolone resistance protein NorA (Staphylococcus aureus); experiment: Inhibition of NorA in Staphylococcus aureus SA1199B assessed as potentiation of ciprofloxacin-induced antibacterial activity by measuring fold reduction in ciprofloxacin MIC at 8.5 uM after 18 to 24 hrs by broth microdilution method; how it was run: as §1
Staphylococcus aureus [25] = experiment: Growth inhibition of wild type Staphylococcus aureus SA1199 after 18 to 24 hrs by broth microdilution method; assay type: organism-based
Staphylococcus aureus [26] = experiment: Growth inhibition of Staphylococcus aureus SA1199B over-expressing NorA at 15.6 ug/ml after 18 to 24 hrs by broth microdilution method; assay type: organism-based
Staphylococcus aureus [27] = experiment: Potentiation of ciprofloxacin-induced antibacterial activity against wild type Staphylococcus aureus SA1199 assessed as fold reduction in ciprofloxacin MIC at 37.1 uM after 18 to 24 hrs by broth microdilution method; assay type: functional; how it was run: as §1
[28] = molecular target: T1, Quinolone resistance protein NorA (Staphylococcus aureus); experiment: Inhibition of NorA in Staphylococcus aureus SA1199B assessed as potentiation of ciprofloxacin-induced antibacterial activity by measuring fold reduction in ciprofloxacin MIC at 37.1 uM after 18 to 24 hrs by broth microdilution method; how it was run: as §1
Staphylococcus aureus [29] = experiment: Potentiation of ciprofloxacin-induced antibacterial activity against wild type Staphylococcus aureus SA1199 assessed as fold reduction in ciprofloxacin MIC at 21 uM after 18 to 24 hrs by broth microdilution method; assay type: functional; how it was run: as §1
[30] = molecular target: T1, Quinolone resistance protein NorA (Staphylococcus aureus); experiment: Inhibition of NorA in Staphylococcus aureus SA1199B assessed as potentiation of ciprofloxacin-induced antibacterial activity by measuring fold reduction in ciprofloxacin MIC at 21 uM after 18 to 24 hrs by broth microdilution method; how it was run: as §1
Staphylococcus aureus [31] = experiment: Potentiation of ciprofloxacin-induced antibacterial activity against wild type Staphylococcus aureus SA1199 assessed as fold reduction in ciprofloxacin MIC at 90.9 uM after 18 to 24 hrs by broth microdilution method; assay type: functional; how it was run: as §1
[32] = molecular target: T1, Quinolone resistance protein NorA (Staphylococcus aureus); experiment: Inhibition of NorA in Staphylococcus aureus SA1199B assessed as potentiation of ciprofloxacin-induced antibacterial activity by measuring fold reduction in ciprofloxacin MIC at 90.9 uM after 18 to 24 hrs by broth microdilution method; how it was run: as §1
Staphylococcus aureus [33] = experiment: Potentiation of ciprofloxacin-induced antibacterial activity against wild type Staphylococcus aureus SA1199 assessed as fold reduction in ciprofloxacin MIC at 25.3 uM after 18 to 24 hrs by broth microdilution method; assay type: functional; how it was run: as §1
[34] = molecular target: T1, Quinolone resistance protein NorA (Staphylococcus aureus); experiment: Inhibition of NorA in Staphylococcus aureus SA1199B assessed as potentiation of ciprofloxacin-induced antibacterial activity by measuring fold reduction in ciprofloxacin MIC at 25.3 uM after 18 to 24 hrs by broth microdilution method; how it was run: as §1

Row | Structure (SMILES) | MNTC (Staphylococcus aureus [1]) | Activity (Staphylococcus aureus [2]) | GI50 at 72 h [5] | Activity (Staphylococcus aureus [6]) | further results
1 | CC(C)(C)OC(=O)NCCN(CCc1c[nH]c2ccccc12)C(=O)/C=C/c1ccccc1 | 23 µM | Non-Toxic | 35.3 µM | – | fold change (FC) (Staphylococcus aureus [3]): 2; fold change (FC) [4]: 4
2 | CC(C)[C@H](N)CN(CCc1ccccc1)C(=O)/C=C/c1ccccc1.Cl | 80.6 µM | – | 52.4 µM | Non-Toxic | fold change (FC) (Staphylococcus aureus [7]): 1 - 2; fold change (FC) [8]: 2
3 | CC(C)[C@@H](CN(CCc1ccccc1)C(=O)/C=C/c1ccccc1)NC(=O)OC(C)(C)C | 22.9 µM | Non-Toxic | 40.7 µM | – | fold change (FC) (Staphylococcus aureus [9]): 1 - 2; fold change (FC) [10]: 2
4 | COC(=O)[C@H]1[C@H]2C[C@@H]3c4[nH]c5cc(OC)ccc5c4CCN3C[C@H]2C[C@@H](OC(=O)c2cc(OC)c(OC)c(OC)c2)[C@@H]1OC [RESERPINE] | 32.9 µM | – | 14.7 µM | – | fold change (FC) (Staphylococcus aureus [11]): 2
5 | Cl.NCCN(CCc1c[nH]c2ccccc12)C(=O)/C=C/c1ccccc1 | 81.3 µM | – | 20.7 µM | Non-Toxic | fold change (FC) (Staphylococcus aureus [12]): 2; fold change (FC) [13]: 2
6 | CC(C)[C@H](N)CN(CCc1c[nH]c2ccccc12)C(=O)/C=C/c1ccccc1.Cl | 73 µM | – | 25.3 µM | Non-Toxic | fold change (FC) (Staphylococcus aureus [14]): 2 - 4; fold change (FC) [15]: 4
7 | CC(C)(C)OC(=O)N[C@@H](Cc1ccccc1)CN(CCc1c[nH]c2ccccc12)C(=O)/C=C/c1ccccc1 | 19.1 µM | Non-Toxic | 70 µM | – | fold change (FC) (Staphylococcus aureus [16]): 1 - 2; fold change (FC) [17]: 4 to 8; Ratio [18]: 2
8 | CC(C)(C)OC(=O)N[C@@H](Cc1ccccc1)CN(CCc1ccccc1)C(=O)/C=C/c1ccccc1 | 20.6 µM | Non-Toxic | 17.3 µM | – | fold change (FC) (Staphylococcus aureus [19]): 1; fold change (FC) [20]: 1 to 2
9 | Cl.N[C@@H](Cc1ccccc1)CN(CCc1c[nH]c2ccccc12)C(=O)/C=C/c1ccccc1 | 8.5 µM | – | 6.33 µM | – | growth inhibition (GI) (Staphylococcus aureus [21]): Toxic; growth inhibition (GI) (Staphylococcus aureus [22]): Toxic; fold change (FC) (Staphylococcus aureus [23]): 2; fold change (FC) [24]: 2; MIC (Staphylococcus aureus [25]): 15.7 µg/mL
10 | Cl.N[C@@H](Cc1ccccc1)CN(CCc1ccccc1)C(=O)/C=C/c1ccccc1 | 37.1 µM | – | 6.5 µM | – | growth inhibition (GI) (Staphylococcus aureus [26]): Toxic; fold change (FC) (Staphylococcus aureus [27]): 2 - 4; fold change (FC) [28]: 2; MIC (Staphylococcus aureus [25]): 62.5 µg/mL
11 | CC(C)[C@@H](CN(CCc1c[nH]c2ccccc12)C(=O)/C=C/c1ccccc1)NC(=O)OC(C)(C)C | 21 µM | Non-Toxic | 43.7 µM | – | fold change (FC) (Staphylococcus aureus [29]): 1 - 2; fold change (FC) [30]: 4
12 | Cl.NCCN(CCc1ccccc1)C(=O)/C=C/c1ccccc1 | 90.9 µM | – | 73.3 µM | Non-Toxic | fold change (FC) (Staphylococcus aureus [31]): 1 - 2; fold change (FC) [32]: 1
13 | CC(C)(C)OC(=O)NCCN(CCc1ccccc1)C(=O)/C=C/c1ccccc1 | 25.3 µM | Non-Toxic | 54.7 µM | – | fold change (FC) (Staphylococcus aureus [33]): 1; fold change (FC) [34]: 2
